{
  "source": "ChEMBL document CHEMBL4177770",
  "about": "“Discovery of MK-6169, a Potent Pan-Genotype Hepatitis C Virus NS5A Inhibitor with Optimized Activity against Common Resistance-Associated Substitutions” (J Med Chem, 2018)",
  "key": {"[1]": {"target": "T1, Nonstructural protein 5A (Hepatitis C virus) (UniProt Q5L478)", "T1 sequence (whole entry)": "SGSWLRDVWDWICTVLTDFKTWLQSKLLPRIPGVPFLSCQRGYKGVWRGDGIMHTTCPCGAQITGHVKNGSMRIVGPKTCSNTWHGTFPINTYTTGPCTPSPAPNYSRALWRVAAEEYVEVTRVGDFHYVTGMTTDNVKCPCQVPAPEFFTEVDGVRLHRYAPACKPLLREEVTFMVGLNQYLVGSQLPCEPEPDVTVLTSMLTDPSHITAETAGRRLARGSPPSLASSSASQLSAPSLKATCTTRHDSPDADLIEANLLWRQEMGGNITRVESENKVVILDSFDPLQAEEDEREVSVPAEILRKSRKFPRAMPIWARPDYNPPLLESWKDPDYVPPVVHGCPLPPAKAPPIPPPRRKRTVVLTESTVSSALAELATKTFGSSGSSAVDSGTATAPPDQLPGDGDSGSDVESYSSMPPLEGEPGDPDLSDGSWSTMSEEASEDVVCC", "test": "Inhibition of NS5A in HCV genotype 1b infected in HuH7 replicon cells assessed as decrease in viral replication after 3 days by RT-PCR method", "type": "cell-based", "conditions": "Hepatitis C virus subtype 1b"}, "[2]": {"target": "T1, Nonstructural protein 5A (Hepatitis C virus)", "test": "Inhibition of NS5A in HCV genotype 3a infected in HuH7 replicon cells assessed as decrease in viral replication after 3 days by RT-PCR method", "type": "cell-based", "conditions": "Hepatitis C virus subtype 3a"}, "[3]": {"test_system": "T2, Nonstructural protein 5A (Hepatitis C virus), Q5L478 [Y93H]", "T2 sequence (whole entry)": "T1 sequence (whole entry) with Y93H", "test": "Inhibition of NS5A Y93H mutant in HCV genotype 1a infected in HuH7 replicon cells assessed as decrease in viral replication after 3 days by RT-PCR method", "type": "cell-based", "conditions": "Hepatitis C virus subtype 1a"}, "[4]": {"test": "Half life in Beagle dog at 1 mg/kg, iv by LC/MS method", "type": "ADME, organism-based, Canis lupus familiaris", "conditions": "in vivo", "in_short": "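Beagle dogs, two animals per group, dosed IV at 1 mg/kg in 60% PEG200. Plasma was prepared from collected blood by centrifugation, and compound was quantified by LC/MS.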"}, "[5]": {"test": "AUC in Beagle dog at 5 mg/kg, po by LC/MS method", "type": "ADME, organism-based, Canis lupus familiaris", "conditions": "in vivo", "in_short": "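Beagle dogs, two animals per dosing group. Oral dose was given in 10% TWEEN. Blood was collected and spun to plasma, and plasma compound levels were measured by LC/MS.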"}, "[6]": {"test": "Tmax in Wistar Han rat at 10 mg/kg, po by LC/MS method", "type": "ADME, organism-based", "conditions": "in vivo", "in_short": "(§1)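 Male Wistar Han rats, two per dosing group, dosed orally at 10 mg/kg in 10% TWEEN. Plasma was separated from collected blood by centrifugation and analysed by LC/MS.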"}, "[7]": {"test": "MRT in Wistar Han rat at 10 mg/kg, po by LC/MS method", "type": "ADME, organism-based", "conditions": "in vivo", "in_short": "as §1"}, "[8]": {"test": "Drug level in Wistar Han rat at 100 mg/kg, po measured at 24 hrs by LC/MS method", "type": "ADME, organism-based", "conditions": "in vivo, read-out: Drug uptake", "in_short": "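Single rising oral dose study in fed male Wistar Han rats, dosed PO in 10% TWEEN at the indicated doses. Plasma was obtained by centrifuging the blood, and compound levels were determined by LC/MS.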"}, "[9]": {"test_system": "NS3 (Hepatitis C virus), A3EZJ3 [R155K]", "test": "Inhibition of NS3 R155K mutant in HCV genotype 1a infected in HuH7 replicon cells assessed as decrease in viral replication after 3 days by RT-PCR method", "type": "cell-based", "conditions": "Hepatitis C virus subtype 1a"}, "[10]": {"test_system": "Hepatitis C virus subtype 1a", "test": "Resistance ratio of EC90 for NS5A M28K mutant in HCV genotype 1a infected in HuH7 replicon cells to EC90 for NS5A in HCV genotype 1a infected in HuH7 replicon cells", "type": "cell-based"}, "[11]": {"test_system": "Hepatitis C virus subtype 1a", "test": "Resistance ratio of EC90 for NS5A M28T mutant in HCV genotype 1a infected in HuH7 replicon cells to EC90 for NS5A in HCV genotype 1a infected in HuH7 replicon cells", "type": "cell-based"}, "[12]": {"test_system": "Hepatitis C virus subtype 1a", "test": "Resistance ratio of EC90 for NS5A Y93N mutant in HCV genotype 1a infected in HuH7 replicon cells to EC90 for NS5A in HCV genotype 1a infected in HuH7 replicon cells", "type": "cell-based"}, "[13]": {"test_system": "NS3 (Hepatitis C virus), A3EZJ3 [A156T]", "test": "Inhibition of NS3 A156T mutant in HCV genotype 1b infected in HuH7 replicon cells assessed as decrease in viral replication after 3 days by RT-PCR method", "type": "cell-based", "conditions": "Hepatitis C virus subtype 1b"}, "[14]": {"test": "Resistance ratio of EC90 for NS5A in HCV genotype 1b infected in HuH7 replicon cells to EC90 for NS5A in HCV genotype 1a infected in HuH7 replicon cells", "type": "cell-based"}, "[15]": {"test": "Resistance ratio of EC90 for NS5A A92T mutant in HCV genotype 1b infected in HuH7 replicon cells to EC90 for NS5A in HCV genotype 1a infected in HuH7 replicon cells", "type": "cell-based"}, "[16]": {"test": "Resistance ratio of EC90 for NS5A L31V mutant in HCV genotype 1b infected in HuH7 replicon cells to EC90 for NS5A in HCV genotype 1a infected in HuH7 replicon cells", "type": "cell-based"}, "[17]": {"test": "Resistance ratio of EC90 for NS5A F28L mutant in HCV genotype 2a infected in HuH7 replicon cells to EC90 for NS5A in HCV genotype 1a infected in HuH7 replicon cells", "type": "cell-based"}, "[18]": {"test_system": "T2, Nonstructural protein 5A (Hepatitis C virus), Q5L478 [Y93H]", "test": "Inhibition of NS5A Y93H mutant in HCV genotype 3a infected in HuH7 replicon cells assessed as decrease in viral replication after 3 days by RT-PCR method", "type": "cell-based", "conditions": "Hepatitis C virus subtype 3a"}, "[19]": {"test": "Resistance ratio of EC90 for NS5A A146S mutant in HCV genotype 2b infected in HuH7 replicon cells to EC90 for NS5A in HCV genotype 1a infected in HuH7 replicon cells", "type": "cell-based"}, "[20]": {"test": "Resistance ratio of EC90 for NS5A in HCV genotype 4a infected in HuH7 replicon cells to EC90 for NS5A in HCV genotype 1a infected in HuH7 replicon cells", "type": "cell-based"}, "[21]": {"test": "Resistance ratio of EC90 for NS3 D168Y mutant in HCV genotype 1b infected in HuH7 replicon cells to EC90 for NS5A in HCV genotype 1a infected in HuH7 replicon cells"}},
  "note": "Numbering of substitutions follows the chain as printed.",
  "data": [
    {"smiles": "COC(=O)N[C@H](C(=O)N1CCC[C@H]1c1ncc(-c2cc(F)c3c(c2)O[C@@H](c2ccc(C4CC4)s2)n2c-3cc3cc(-c4cnc([C@@H]5CCCN5C(=O)[C@@H](NC(=O)OC)[C@@H]5CCOC(C)(C)C5)[nH]4)ccc32)[nH]1)C(C)C", "values": [
      {"measurement": "EC90", "setting": "[1]", "value": 4.4, "unit": "pM"},
      {"measurement": "EC90", "setting": "[2]", "value": "1 to 6.6", "unit": "pM"},
      {"measurement": "EC90", "setting": "[3]", "value": 33, "unit": "pM"},
      {"measurement": "half-life", "setting": "[4]", "value": 5.8, "unit": "h"},
      {"measurement": "AUC", "setting": "[5]", "value": 4.19, "unit": "µM·h"},
      {"measurement": "Tmax", "setting": "[6]", "value": 3, "unit": "h"},
      {"measurement": "MRT", "setting": "[7]", "value": 6.5, "unit": "h"},
      {"measurement": "concentration at 24 h", "setting": "[8]", "value": 72, "unit": "nM"},
      {"measurement": "EC90", "setting": "[9]", "value": 1.9, "unit": "pM"},
      {"measurement": "Ratio", "setting": "[10]", "value": 100},
      {"measurement": "Ratio", "setting": "[11]", "value": "< 1"},
      {"measurement": "Ratio", "setting": "[12]", "value": 16},
      {"measurement": "EC90", "setting": "[13]", "value": 4, "unit": "pM"},
      {"measurement": "Ratio", "setting": "[14]", "value": 1},
      {"measurement": "Ratio", "setting": "[15]", "value": 1},
      {"measurement": "Ratio", "setting": "[16]", "value": 1},
      {"measurement": "Ratio", "setting": "[17]", "value": "< 1"},
      {"measurement": "EC90", "setting": "[18]", "value": 2400, "unit": "pM"},
      {"measurement": "Ratio", "setting": "[19]", "value": 1},
      {"measurement": "Ratio", "setting": "[20]", "value": 2},
      {"measurement": "Ratio", "setting": "[21]", "value": "< 1"}
    ]}
  ]
}
